According to publication PMC6851555 (Diabetes, Obesity & Metabolism, 2019):

Columns and labels:
[1] = target: T1, PPARγ ligand-binding domain (LBD) (Homo sapiens, UniProt P37231); assay: PPARγLBD-Gal4-luciferase reporter transactivation assay; format: cell-based; conditions: 20 μmol/L GW9662, 10 μmol/L YR4-42; Figure 1H
T1 sequence (P37231 204-505): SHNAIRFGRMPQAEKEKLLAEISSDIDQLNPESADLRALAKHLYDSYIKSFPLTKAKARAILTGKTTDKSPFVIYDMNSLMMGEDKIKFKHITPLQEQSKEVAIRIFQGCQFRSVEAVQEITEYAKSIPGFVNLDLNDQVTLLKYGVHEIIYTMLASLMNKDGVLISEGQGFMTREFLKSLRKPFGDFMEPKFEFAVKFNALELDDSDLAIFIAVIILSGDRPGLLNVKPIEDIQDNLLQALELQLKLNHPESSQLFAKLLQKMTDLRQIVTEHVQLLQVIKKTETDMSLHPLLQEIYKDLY

DIO-C57BL/6J mice = assay: In vivo pharmacological evaluation in diet-induced obese mice; parameters: species or system mouse; conditions: YR4-42 50 mg/kg
Outline: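 Male C57BL/6J mice (6 weeks old) on 60%-fat diet for 10 weeks, continued throughout; 16-week-old DIO mice randomised, n = 12/group, gavaged 38 days with 0.5% CMC-Na vehicle, pioglitazone 25 mg/kg or test compound 50 mg/kg; chow-fed vehicle controls. Body weight every 2 days; insulin tolerance test day 14 (AUC); day 38 liver weighed, TG/TC/FFA by kits normalised to tissue weight; mean ± SEM.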

Compound | effect of antagonist on PPARγ transactivation induced by YR4-42 [1] | hepatic TG, total cholesterol and FFA (DIO-C57BL/6J mice; 38th day, pioglitazone 25 mg/kg oral, Figure 3K-M) | body weight of DIO mice (DIO-C57BL/6J mice; oral gavage 38 days, pioglitazone 25 mg/kg, Figure 3A,B)
O=C(Nc1ccccc1)c1cc([N+](=O)[O-])ccc1Cl [GW9662] | inhibited |  | 
CCc1ccc(CCOc2ccc(CC3SC(=O)NC3=O)cc2)nc1 (stereo not drawn) [pioglitazone] |  | increased | further enhanced weight gain
